According to ChEMBL document CHEMBL4312029, “Structure-activity relationship studies and in vitro and in vivo anticancer activity of novel 3-aroyl-1,4-diarylpyrroles against solid tumors and hematological malignancies” (Eur J Med Chem, 2020):

Experiments:
[1] = tested on: T-24; assay: Cytotoxicity against human T24 cells assessed as reduction in cell viability incubated for 48 hrs by MTT assay; type: functional, cell-based; details: T-24, 48 h
[2] = biological target: Tubulin; assay: Inhibition of tubulin polymerization (unknown origin) incubated for 15 mins followed by GTP addition and measured for 20 mins by spectrophotometry; type: protein-complex assay, Homo sapiens
How it was run: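 Tubulin assembly assay with tubulin at 10 µM. IC50 for inhibition of polymerization; run in duplicate or triplicate.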

[3] = tested on: U-87 MG; assay: Cytotoxicity against human U87MG cells assessed as reduction in cell viability incubated for 48 hrs by MTS assay; type: functional, cell-based, U-87MG ATCC; details: for inhibition: U-87MG ATCC
How it was run: (§1)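 Increasing concentrations applied to glioblastoma and neuroblastoma lines to give dose-response viability curves; cytotoxic IC50 from triplicate experiments. Incubation 48 h, except U343MG at 72 h.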

[4] = tested on: SW480; assay: Cytotoxicity against human SW480 cells assessed as reduction in cell viability incubated for 48 hrs by MTT assay; type: functional, cell-based; details: for IC50: SW480, 48 h
[5] = tested on: KBM5; assay: Cytotoxicity against human KBM5 cells expressing IM- sensitive wild type Bcr/Abl assessed as reduction in cell viability incubated for 48 hrs by MTT assay; type: functional, cell-based; details: KBM5, 48 h
[6] = tested on: HT-29; assay: Cytotoxicity against human HT-29 cells assessed as reduction in cell viability incubated for 48 hrs by MTT assay; type: functional, cell-based; details: for IC50: HT-29, 48 h
[7] = Cytotoxicity against human LAMA84-s cells expressing IM-sensitive wild type Bcr/Abl assessed as reduction in cell viability incubated for 48 hrs by MTT assay; type: functional, cell-based
[8] = tested on: KU812 cell line; assay: Cytotoxicity against human KU812 cells expressing IM- sensitive wild type Bcr/Abl assessed as reduction in cell viability incubated for 48 hrs by MTT assay; type: functional, cell-based; details: KU812, 48 h
[9] = Cytotoxicity against IM resistant human LAMA84-r cells assessed as reduction in cell viability incubated for 48 hrs by MTT assay; type: functional, cell-based
[10] = tested on: T98G; assay: Cytotoxicity against human T98G cells assessed as reduction in cell viability incubated for 48 hrs by MTS assay; type: functional, cell-based; how it was run: as §1
[11] = Cytotoxicity against human SK-N-BE cells assessed as reduction in cell viability incubated for 48 hrs by MTT assay; type: functional, cell-based; how it was run: as §1
[12] = Cytotoxicity against human SK-N-BE(2)C cells assessed as reduction in cell viability incubated for 48 hrs by MTT assay; type: functional, cell-based; how it was run: as §1
[13] = biological target: Tubulin (Homo sapiens) (UniProt P68371+Q9H4B7+P0DPH7+P68366+Q13509+Q71U36+P04350+Q3ZCM7+P07437+P68363+Q9BQE3+Q6PEY2+Q13885+Q9BVA1+Q9BUF5); assay: Inhibition of [3H]colchicine binding to tubulin (unknown origin) at 5 uM incubated for 10 mins by DEAE-cellulose filter method relative to control; type: protein-complex assay
[14] = organism: Homo sapiens; assay: (§2) Cytotoxicity against human U343MG cells assessed as reduction in cell viability incubated for 72 hrs by MTS assay; type: functional, cell-based; how it was run: as §1
[15] = as §2; type: functional, cell-based; details: U-343MG; how it was run: as §1
[16] = tested on: HCT-116; assay: Cytotoxicity against human HCT116 cells assessed as reduction in cell viability incubated for 48 hrs by MTT assay; type: functional, cell-based; details: for IC50: HCT-116, 48 h
[17] = tested on: SW-620; assay: Cytotoxicity against human SW620 cells assessed as reduction in cell viability incubated for 48 hrs by MTT assay; type: functional, cell-based; details: for IC50: SW-620, 48 h
[18] = tested on: MCF7; assay: Cytotoxicity against human MCF7 cells assessed as reduction in cell growth incubated for 96 hrs by MTT assay; type: functional, cell-based; details: MCF7, 96 h
How it was run: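 Growth inhibition of human breast carcinoma cells, reported as IC50; run in duplicate or triplicate.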

[19] = tested on: KBM5; assay: Cytotoxicity against human KBM5 cells expressing IM-resistant Bcr/Abl T315I mutant assessed as reduction in cell viability incubated for 48 hrs by MTT assay; type: functional, cell-based; details: KBM5, 48 h
[20] = tested on: PBMC; assay: Cytotoxicity against human PBMC assessed as cell viability by MTT assay; type: cell-based

## COc1cc(C(=O)c2cn(-c3cccc(N)c3)cc2-c2ccccc2[N+](=O)[O-])cc(OC)c1OC
[1]
  IC50: 12 nM
[2]
  IC50: 710 nM
[3]
  Emax: 32.4%
  IC50: 29.9 to 30 nM
  inhibition: Dose-dependent effect
[4]
  inhibition: Dose-dependent effect
  IC50: 164 nM
[5]
  IC50: 15 nM
[6]
  inhibition: Dose-dependent effect
  IC50: 51 nM
[7]
  IC50: 18 nM
[8]
  IC50: 16 nM
[9]
  IC50: 20 nM
[10]
  Emax: 26.7%
  IC50: 34.6 to 35 nM
  inhibition: Dose-dependent effect
[11]
  IC50: 311 nM
[12]
  IC50: 132 nM
[13]
  inhibition: 82%
[14]
  inhibition: Dose-dependent effect
[15]
  Emax: 35.3%
  IC50: 30 to 30.2 nM
[16]
  inhibition: Dose-dependent effect
  IC50: 44 nM
[17]
  inhibition: Dose-dependent effect
  IC50: 38 nM
[18]
  IC50: 14 nM
[19]
  IC50: 21 nM
[20]
  Activity: Non-Toxic

## COc1cc(C(=O)c2cn(-c3ccc(F)cc3)cc2-c2ccc(N)cc2)cc(OC)c1OC
[1]
  IC50: 48 nM
[2]
  IC50: 500 nM
[3]
  Emax: 32%
  IC50: 45.8 to 46 nM
  inhibition: Dose-dependent effect
[4]
  inhibition: Dose-dependent effect
  IC50: 167 nM
[5]
  IC50: 25 nM
[6]
  inhibition: Dose-dependent effect
  IC50: 35 nM
[7]
  IC50: 20 nM
[8]
  IC50: 18 nM
[9]
  IC50: 22 nM
[10]
  Emax: 31%
  IC50: 21.8 to 22 nM
  inhibition: Dose-dependent effect
[11]
  IC50: 288 nM
[12]
  IC50: 178 nM
[13]
  inhibition: 90%
[14]
  inhibition: Dose-dependent effect
[15]
  Emax: 37.1%
  IC50: 20 to 20.1 nM
[16]
  inhibition: Dose-dependent effect
  IC50: 36 nM
[17]
  inhibition: Dose-dependent effect
  IC50: 47 nM
[18]
  IC50: 12 nM
[19]
  IC50: 26 nM
[20]
  Activity: Non-Toxic
